{"source": "ChEMBL document CHEMBL2375290", "about": "“Nonclassical antifolates, part 3: synthesis, biological evaluation and molecular modeling study of some new 2-heteroarylthio-quinazolin-4-ones” (Eur J Med Chem, 2013)", "key": {"Pseudomonas aeruginosa [1]": {"tested_on": "Pseudomonas aeruginosa", "assay": "Antimicrobial activity against Pseudomonas aeruginosa after 24 hrs by micro-dilution susceptibility method", "format": "functional", "in_short": "(§1)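 Broth microdilution in Müller-Hinton broth against S. aureus IFO 3060, B. subtilis IFO 3007, E. coli IFO 3301 and P. aeruginosa IFO 3448. These are the same standard strains used in the disc-diffusion primary screen. Compounds were solubilized in DMSO. MIC recorded as the minimal inhibitory concentration.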"}, "Escherichia coli [2]": {"tested_on": "Escherichia coli", "assay": "Antimicrobial activity against Escherichia coli after 24 hrs by micro-dilution susceptibility method"}, "Micrococcus luteus [3]": {"tested_on": "Micrococcus luteus", "assay": "Antimicrobial activity against Micrococcus luteus after 24 hrs by micro-dilution susceptibility method", "format": "functional", "in_short": "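MIC by broth microdilution in Müller-Hinton broth against M. luteus IFO 3232, the same strain used in the disc-diffusion primary screen.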"}, "Bacillus subtilis [4]": {"tested_on": "Bacillus subtilis", "assay": "Antimicrobial activity against Bacillus subtilis after 24 hrs by micro-dilution susceptibility method", "format": "functional", "in_short": "as §1"}, "Staphylococcus aureus [5]": {"tested_on": "Staphylococcus aureus", "assay": "Antimicrobial activity against Staphylococcus aureus after 24 hrs by micro-dilution susceptibility method", "format": "functional", "in_short": "as §1"}, "Pseudomonas aeruginosa [6]": {"tested_on": "Pseudomonas aeruginosa", "assay": "Antimicrobial activity against Pseudomonas aeruginosa at 100 ug after 24 hrs by agar disc diffusion method", "format": "functional", "settings": "read-out: DIZ"}, "Escherichia coli [7]": {"tested_on": "Escherichia coli", "assay": "Antimicrobial activity against Escherichia coli at 100 ug after 24 hrs by agar disc diffusion method", "format": "functional", "settings": "read-out: DIZ"}, "Micrococcus luteus [8]": {"tested_on": "Micrococcus luteus", "assay": "Antimicrobial activity against Micrococcus luteus at 100 ug after 24 hrs by agar disc diffusion method", "format": "functional", "settings": "read-out: DIZ", "in_short": "(§2)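 Agar disc diffusion on Müller-Hinton agar. Sterile 8 mm filter-paper discs were moistened with the compound in DMSO. Strains were B. subtilis IFO 3007 and M. luteus IFO 3232. Plates were incubated at 37 °C, and growth-inhibition zone diameters were measured in mm after 24 h. DMSO served as the solvent control.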"}, "Bacillus subtilis [9]": {"tested_on": "Bacillus subtilis", "assay": "Antimicrobial activity against Bacillus subtilis at 100 ug after 24 hrs by agar disc diffusion method", "format": "functional", "settings": "read-out: DIZ", "in_short": "as §2"}, "Staphylococcus aureus [10]": {"tested_on": "Staphylococcus aureus", "assay": "Antimicrobial activity against Staphylococcus aureus at 100 ug after 24 hrs by agar disc diffusion method", "format": "functional", "settings": "read-out: DIZ"}}}
{"smiles": "CC(=O)NS(=O)(=O)c1ccc(N)cc1", "note": "[SULFACETAMIDE]", "values": [{"measurement": "MIC", "setting": "Pseudomonas aeruginosa [1]", "value": 2, "unit": "µg/mL"}, {"measurement": "MIC", "setting": "Escherichia coli [2]", "value": 1, "unit": "µg/mL"}, {"measurement": "MIC", "setting": "Micrococcus luteus [3]", "value": 2, "unit": "µg/mL"}, {"measurement": "MIC", "setting": "Bacillus subtilis [4]", "value": 2, "unit": "µg/mL"}, {"measurement": "MIC", "setting": "Staphylococcus aureus [5]", "value": 2, "unit": "µg/mL"}, {"measurement": "zone of inhibition at 100 µg/disc", "setting": "Pseudomonas aeruginosa [6]", "value": 25, "unit": "mm"}, {"measurement": "zone of inhibition at 100 µg/disc", "setting": "Escherichia coli [7]", "value": 28, "unit": "mm"}, {"measurement": "zone of inhibition at 100 µg/disc", "setting": "Micrococcus luteus [8]", "value": 18, "unit": "mm"}, {"measurement": "zone of inhibition at 100 µg/disc", "setting": "Bacillus subtilis [9]", "value": 22, "unit": "mm"}, {"measurement": "zone of inhibition at 100 µg/disc", "setting": "Staphylococcus aureus [10]", "value": 20, "unit": "mm"}]}
